Data published in ChEMBL document CHEMBL1156913, “Design and synthesis of anti-breast cancer agents from 4-piperazinylquinoline: a hybrid pharmacophore approach” (Bioorg Med Chem, 2010).
The source made the active and inactive calls. No cut-off for these calls is given here.

Tests used:
[1] = system: MCF7; experiment: Cytotoxicity against human MCF7 cells after 48 hrs by SRB assay; type: functional; details: MCF7, 48 h
In short: (§1)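 5000–10,000 cells/well preincubated 24 h at 37 °C, 5% CO2, with TCA-fixed time-zero wells. Fivefold serial dilutions (100 to 0.0064 µM) and a DMSO-matched medium control, exposed 48 h. Fixed in 10% TCA for 60 min at 4 °C, stained with 0.4% SRB in 1% acetic acid, solubilized in 10 mM Tris base, read at 515–564 nm. GI50 from variable-slope sigmoidal fits; triplicates, at least two independent experiments.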

[2] = Cytotoxicity against human MCF10A cells after 48 hrs by SRB assay; type: cell-based, MCF-10A; in short: as §1
[3] = system: MDA-MB-468; experiment: Cytotoxicity against human MDA-MB-468 cells after 48 hrs by SRB assay; type: functional; details: MDA-MB-468, 48 h; in short: as §1
[4] = Cytotoxicity against human 184B5 cells after 48 hrs by SRB assay; type: cell-based; in short: as §1
[5] = system: MCF7; experiment: Cell cycle arrest in human MCF7 cells assessed as accumulation at S phase at 20 uM by flow cytometry; type: functional
In short: (§2)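 MCF7 (RPMI 1640, 10% FBS, 2 mM L-glutamine) or MCF10A (mammary epithelial basal medium plus MEGM supplements) treated 24 h at 20 or 40 µM with DMSO vehicle controls. 2.0 × 10^6 cells fixed in ice-cold 70% ethanol at -20 °C, then stained 30 min at 37 °C with 100 µg/mL PI, RNase A, 0.3% NP-40 and 0.1% sodium citrate. Phase fractions taken from DNA-content histograms.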

[6] = system: MCF7; experiment: Induction of apoptosis in human MCF7 cells assessed as cell death at 40 uM after 24 hrs; type: functional
In short: (§3)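 MCF7 cells grown in RPMI 1640 with 10% FBS and 2 mM L-glutamine at 37 °C, 5% CO2. Treated 24 h, with DMSO-only medium as negative control. 2.0 × 10⁶ cells harvested, fixed in ice-cold 70% ethanol at −20 °C, and stained 30 min at 37 °C with PI mix (100 µg/mL PI, RNase A, 0.3% NP-40, 0.1% sodium citrate). DNA content read by flow cytometry; apoptotic fraction taken from DNA histograms.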

[7] = system: MCF-10A; experiment: Cell cycle arrest in human MCF10A cells assessed as decrease in at S phase at 20 uM by flow cytometry; type: functional, cell-based; in short: as §2
[8] = system: MCF7; experiment: Cell cycle arrest in human MCF7 cells assessed as accumulation at G2/M phase at 20 uM by flow cytometry; type: functional; in short: as §2
[9] = system: MCF7; experiment: Cell cycle arrest in human MCF7 cells assessed as accumulation at G1/G0 phase at 40 uM by flow cytometry; type: functional; in short: as §2
[10] = system: MCF7; experiment: Induction of apoptosis in human MCF7 cells assessed as cell death at 20 uM after 24 hrs; type: functional; in short: as §3
[11] = system: MCF7; experiment: Cell cycle arrest in human MCF7 cells assessed as accumulation at S phase at 40 uM by flow cytometry; type: functional; in short: as §2
[12] = system: MCF7; experiment: Cell cycle arrest in human MCF7 cells assessed as accumulation at G1/G0 phase at 20 uM by flow cytometry; type: functional; in short: as §2
[13] = system: MCF7; experiment: Cell cycle arrest in human MCF7 cells assessed as accumulation at G2/M phase at 40 uM by flow cytometry; type: functional; in short: as §2
[14] = system: MCF7; experiment: Induction of apoptosis in human MCF7 cells assessed as cell death; type: functional, cell-based

Row | Structure (SMILES) | GI50 [1] [µM] | GI50 at 48 h [2] [µM] | GI50 [3] [µM] | GI50 at 48 h [4] [µM] | also measured
1 | NC(=S)N/N=C1/C(=O)N(CN2CCN(c3ccnc4cc(C(F)(F)F)ccc34)CC2)c2cccc(Br)c21 | 50.6 | 30.6 | 30.4 | 26.4 | –
2 | NC(=S)/N=N/c1c(O)[nH]c2ccccc12 | 36.9 | 88.8 | 35.5 | 60.4 | –
3 | NC(=S)N/N=C1\C(=O)Nc2cc(Br)ccc21 | 17.9 | 32 | 18.6 | 34.9 | –
4 | O=C1C(=O)N(CN2CCN(c3ccnc4cc(C(F)(F)F)ccc34)CC2)c2cc(Cl)ccc21 | 15.8 | 32.8 | 26.1 | 25.2 | –
5 | NC(=S)N/N=C1\C(=O)Nc2cc(Cl)ccc21 | 17.2 | 48.5 | 17.7 | 40.8 | –
6 | NC(=S)N/N=C1/C(=O)N(CN2CCN(c3ccnc4cc(C(F)(F)F)ccc34)CC2)c2cc(Br)ccc21 | 35.5 | 26.9 | 39.6 | 21.4 | –
7 | NC(=S)N/N=C1/C(=O)N(CN2CCN(c3ccnc4cc(C(F)(F)F)ccc34)CC2)c2cccc(Cl)c21 | 21.6 | 51.7 | 23 | 87.8 | Activity [5]: 17%; Activity [6]: Active; Activity [7]: inactive; Activity [8]: 12%; Activity [9]: 65%; Activity [10]: Active; Activity [11]: 16%; Activity [12]: 64%; Activity [13]: 11%
8 | NC(=S)N/N=C1/C(=O)N(CN2CCN(c3ccnc4cc(Cl)ccc34)CC2)c2cc(Cl)ccc21 | 22.5 | 64.6 | 26.5 | 41.3 | –
9 | NC(=S)N/N=C1/C(=O)N(CN2CCN(c3ccnc4cc(Cl)ccc34)CC2)c2ccccc21 | 23 | 27.7 | 20.6 | 28.8 | –
10 | O=C1C(=O)N(CN2CCN(c3ccnc4cc(Cl)ccc34)CC2)c2cc(Br)ccc21 | 17.6 | 17.9 | 35.8 | 33.2 | –
11 | NC(=S)N/N=C1/C(=O)N(CN2CCN(c3ccnc4cc(C(F)(F)F)ccc34)CC2)c2cc(Cl)ccc21 | 24.6 | 38.8 | 11 | 20.1 | –
12 | O=C1C(=O)N(CN2CCN(c3ccnc4cc(Cl)ccc34)CC2)c2cccc(Br)c21 | 15.1 | 65.6 | 15.9 | 49 | Activity [5]: 18%; Activity [14]: Dose-dependent effect; Activity [6]: 10%; Activity [7]: inactive; Activity [8]: 14%; Activity [9]: 64%; Activity [10]: 6%; Activity [11]: 14%; Activity [12]: 63%; Activity [13]: 12%
13 | NC(=S)N/N=C1/C(=O)N(CN2CCN(c3ccnc4cc(C(F)(F)F)ccc34)CC2)c2ccccc21 | 13.9 | 22.6 | 10.3 | 20.2 | –
14 | NC(=S)N/N=C1/C(=O)N(CN2CCN(c3ccnc4cc(Cl)ccc34)CC2)c2cccc(Cl)c21 | 57.5 | 19.8 | 57.6 | 20.7 | –
15 | NC(=S)N/N=C1/C(=O)N(CN2CCN(c3ccnc4cc(Cl)ccc34)CC2)c2cccc(Br)c21 | 46.6 | 29.4 | 40.4 | 46.4 | –
16 | O=C1C(=O)N(CN2CCN(c3ccnc4cc(Cl)ccc34)CC2)c2cc(Cl)ccc21 | 26.1 | 67.8 | 36.6 | 47.5 | –
17 | O=C1C(=O)N(CN2CCN(c3ccnc4cc(C(F)(F)F)ccc34)CC2)c2cccc(Cl)c21 | 16.9 | 24 | 28.4 | 47.4 | –
18 | O=C1C(=O)N(CN2CCN(c3ccnc4cc(Cl)ccc34)CC2)c2cccc(Cl)c21 | 39.1 | 25.6 | 37.8 | 77.7 | –
19 | NC(=S)N/N=C1\C(=O)Nc2cccc(Br)c21 | 14.8 | 21.4 | 21.2 | 22.6 | –
20 | O=C1C(=O)N(CN2CCN(c3ccnc4cc(C(F)(F)F)ccc34)CC2)c2cc(Br)ccc21 | 28.1 | 24.4 | 24.8 | 21.8 | –
21 | O=C1C(=O)N(CN2CCN(c3ccnc4cc(C(F)(F)F)ccc34)CC2)c2ccccc21 | 34 | 70 | 15.3 | 43.9 | –
22 | NC(=S)N/N=C1\C(=O)Nc2cccc(Cl)c21 | 30.2 | 28.7 | 24 | 25.9 | –
23 | CCN(CC)CCCC(C)Nc1ccnc2cc(Cl)ccc12 (stereo unspecified) [CHLOROQUINE] | – | 81.3 | – | 76.1 | –
24 | O=C1C(=O)N(CN2CCN(c3ccnc4cc(C(F)(F)F)ccc34)CC2)c2cccc(Br)c21 | 66.8 | 37.9 | 52.2 | 49.7 | –
25 | NC(=S)N/N=C1/C(=O)N(CN2CCN(c3ccnc4cc(Cl)ccc34)CC2)c2cc(Br)ccc21 | 11.4 | 22.1 | 11.2 | 13.1 | –
26 | O=C1C(=O)N(CN2CCN(c3ccnc4cc(Cl)ccc34)CC2)c2ccccc21 | 48.3 | 45.9 | 37.9 | 71.7 | –
